In ChEMBL document CHEMBL1143805, “Synthesis and antimicrobial activities of some novel 1,2,4-triazolo[3,4-b]-1,3,4-thiadiazoles and 1,2,4-triazolo[3,4-b]-1,3,4-thiadiazines carrying thioalkyl and sulphonyl phenoxy moieties” (2007):
≈ marks a conversion by molar mass, not a printed value.

What was measured:
Pseudomonas aeruginosa = test: Antibacterial activity against Pseudomonas aeruginosa ATCC 27853; type: functional; conditions: for MIC: Pseudomonas aeruginosa, ATCC 27853
Summary of the method: (§1)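 MIC by serial dilution in Mueller-Hinton broth tubes, pH adjusted to 5.0 with phosphate buffer. A standardized bacterial suspension was inoculated and incubated 16-18 h at 37 °C, and MIC was read as the lowest concentration with no visible growth. Zones were also measured in agar wells on seeded plates, with compounds in DMSO and a DMSO control, triplicate plates, 37 °C for 3-4 days.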

Staphylococcus aureus = test: Antibacterial activity against Staphylococcus aureus ATCC 25923; type: functional; conditions: for MIC: Staphylococcus aureus, ATCC 25923; summary of the method: as §1
Trichophyton benhamiae = test: Antifungal activity against Trichophyton mentagrophytes; type: functional, Arthroderma benhamiae; conditions: for MIC: Trichophyton benhamiae
Summary of the method: (§2)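 Agar-well diffusion on Sabouraud agar at pH 5.7. Plates were lawned with a saline spore suspension (one loopful in 3 ml), decanted and dried 1 h at 37 °C. Compounds in DMSO went into punched wells, with a DMSO solvent control. Plates were run in triplicate and kept at 37 °C for 3-4 days, with inhibition-zone diameter as read-out.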

Aspergillus fumigatus = test: Antifungal activity against Aspergillus fumigatus NCIM 902; type: functional; conditions: for MIC: Aspergillus fumigatus, NCIM 902
Talaromyces marneffei = test: Antifungal activity against Penicillium marneffei; type: functional; conditions: for MIC: Talaromyces marneffei; summary of the method: as §2
Aspergillus flavus = test: Antifungal activity against Aspergillus flavus NCIM 524; type: functional; conditions: for MIC: Aspergillus flavus, NCIM 524; summary of the method: as §2
Klebsiella pneumoniae = test: Antibacterial activity against Klebsiella pneumoniae; type: functional; conditions: for MIC: Klebsiella pneumoniae; summary of the method: as §1
Escherichia coli = test: Antibacterial activity against Escherichia coli ATCC 25922; type: functional; conditions: for MIC: Escherichia coli, ATCC 25922; summary of the method: as §1

With CS(=O)(=O)c1ccc(OCc2nnc3n2N=C(c2ccc(Cl)cc2)CS3)cc1 the “inhibition zone (IZ)” value (Pseudomonas aeruginosa) was under 10 mm, the MIC (Pseudomonas aeruginosa) was 25 µg/mL (≈ 57.5 µM) and the “inhibition zone (IZ)” value (Staphylococcus aureus) was under 10 mm. The MIC (Staphylococcus aureus) was 25 µg/mL (≈ 57.5 µM), the inhibition zone (IZ) (Trichophyton benhamiae) was under 10 mm and the MIC (Trichophyton benhamiae) was 25 µg/mL (≈ 57.5 µM). The “inhibition zone (IZ)” value (Aspergillus fumigatus) was under 10 mm, the MIC (Aspergillus fumigatus) was 25 µg/mL (≈ 57.5 µM) and the “inhibition zone (IZ)” value (Talaromyces marneffei) was under 10 mm. For the same compound, the MIC (Talaromyces marneffei) was 25 µg/mL (≈ 57.5 µM), the “inhibition zone (IZ)” value (Aspergillus flavus) was under 10 mm and the MIC (Aspergillus flavus) was 25 µg/mL (≈ 57.5 µM). The “inhibition zone (IZ)” value (Klebsiella pneumoniae) was under 10 mm, the MIC (Klebsiella pneumoniae) was 25 µg/mL (≈ 57.5 µM) and the “inhibition zone (IZ)” value (Escherichia coli) was under 10 mm. For the same compound, the MIC (Escherichia coli) was 25 µg/mL (≈ 57.5 µM).
With CCSc1ccc(OCc2nnc3sc(-c4ccccc4)nn23)cc1 the “inhibition zone (IZ)” value (Pseudomonas aeruginosa) was 16 mm, the MIC (Pseudomonas aeruginosa) was 6.25 µg/mL (≈ 17 µM) and the “inhibition zone (IZ)” value (Staphylococcus aureus) was 16 mm. The MIC (Staphylococcus aureus) was 6.25 µg/mL (≈ 17 µM), the “inhibition zone (IZ)” value (Trichophyton benhamiae) was 16 mm and the MIC (Trichophyton benhamiae) was 6.25 µg/mL (≈ 17 µM). The “inhibition zone (IZ)” value (Aspergillus fumigatus) was 16 mm, the MIC (Aspergillus fumigatus) was 6.25 µg/mL (≈ 17 µM) and the “inhibition zone (IZ)” value (Talaromyces marneffei) was 16 mm. For the same compound, the MIC (Talaromyces marneffei) was 6.25 µg/mL (≈ 17 µM), the “inhibition zone (IZ)” value (Aspergillus flavus) was 16 mm and the MIC (Aspergillus flavus) was 6.25 µg/mL (≈ 17 µM). The “inhibition zone (IZ)” value (Klebsiella pneumoniae) was 16 mm, the MIC (Klebsiella pneumoniae) was 6.25 µg/mL (≈ 17 µM) and the “inhibition zone (IZ)” value (Escherichia coli) was 16 mm. It also gave an MIC (Escherichia coli) of 6.25 µg/mL (≈ 17 µM).
With CS(=O)(=O)c1ccc(OCc2nnc3sc(-c4cccc(Cl)c4)nn23)cc1 the “inhibition zone (IZ)” value (Pseudomonas aeruginosa) was 11 mm, the MIC (Pseudomonas aeruginosa) was 12.5 µg/mL (≈ 29.7 µM) and the “inhibition zone (IZ)” value (Staphylococcus aureus) was 11 mm. For the same compound, the MIC (Staphylococcus aureus) was 12.5 µg/mL (≈ 29.7 µM), the “inhibition zone (IZ)” value (Trichophyton benhamiae) was 11 mm and the MIC (Trichophyton benhamiae) was 12.5 µg/mL (≈ 29.7 µM). For the same compound, the “inhibition zone (IZ)” value (Aspergillus fumigatus) was 11 mm, the MIC (Aspergillus fumigatus) was 12.5 µg/mL (≈ 29.7 µM) and the “inhibition zone (IZ)” value (Talaromyces marneffei) was under 10 mm. The MIC (Talaromyces marneffei) was 25 µg/mL (≈ 59.4 µM), the “inhibition zone (IZ)” value (Aspergillus flavus) was 11 mm and the MIC (Aspergillus flavus) was 12.5 µg/mL (≈ 29.7 µM). For the same compound, the “inhibition zone (IZ)” value (Klebsiella pneumoniae) was 11 mm, the MIC (Klebsiella pneumoniae) was 12.5 µg/mL (≈ 29.7 µM) and the “inhibition zone (IZ)” value (Escherichia coli) was 11 mm. The MIC (Escherichia coli) was 12.5 µg/mL (≈ 29.7 µM).
In the case of CCSc1ccc(OCc2nnc3sc(-c4ccc(C)cc4)nn23)cc1, the “inhibition zone (IZ)” value (Pseudomonas aeruginosa) is reported as 16 mm, the MIC (Pseudomonas aeruginosa) is reported as 6.25 µg/mL (≈ 16.3 µM) and the “inhibition zone (IZ)” value (Staphylococcus aureus) is reported as 16 mm. For the same compound, the MIC (Staphylococcus aureus) was 6.25 µg/mL (≈ 16.3 µM), the “inhibition zone (IZ)” value (Trichophyton benhamiae) was under 10 mm and the MIC (Trichophyton benhamiae) was 25 µg/mL (≈ 65.4 µM). The “inhibition zone (IZ)” value (Aspergillus fumigatus) was under 10 mm, the MIC (Aspergillus fumigatus) was 25 µg/mL (≈ 65.4 µM) and the “inhibition zone (IZ)” value (Talaromyces marneffei) was 16 mm. The MIC (Talaromyces marneffei) was 6.25 µg/mL (≈ 16.3 µM), the “inhibition zone (IZ)” value (Aspergillus flavus) was under 10 mm and the MIC (Aspergillus flavus) was 25 µg/mL (≈ 65.4 µM). For the same compound, the “inhibition zone (IZ)” value (Klebsiella pneumoniae) was 16 mm, the MIC (Klebsiella pneumoniae) was 6.25 µg/mL (≈ 16.3 µM) and the “inhibition zone (IZ)” value (Escherichia coli) was 16 mm. The MIC (Escherichia coli) was 6.25 µg/mL (≈ 16.3 µM).
With CSc1ccc(OCc2nnc3n2N=C(c2ccc(O)c(C(N)=O)c2)CS3)cc1 the “inhibition zone (IZ)” value (Pseudomonas aeruginosa) was under 10 mm, the MIC (Pseudomonas aeruginosa) was 25 µg/mL (≈ 58.5 µM) and the “inhibition zone (IZ)” value (Staphylococcus aureus) was under 10 mm. The MIC (Staphylococcus aureus) was 25 µg/mL (≈ 58.5 µM), the “inhibition zone (IZ)” value (Trichophyton benhamiae) was under 10 mm and the MIC (Trichophyton benhamiae) was 25 µg/mL (≈ 58.5 µM). For the same compound, the “inhibition zone (IZ)” value (Aspergillus fumigatus) was under 10 mm, the MIC (Aspergillus fumigatus) was 25 µg/mL (≈ 58.5 µM) and the “inhibition zone (IZ)” value (Talaromyces marneffei) was under 10 mm. For the same compound, the MIC (Talaromyces marneffei) was 25 µg/mL (≈ 58.5 µM), the “inhibition zone (IZ)” value (Aspergillus flavus) was under 10 mm and the MIC (Aspergillus flavus) was 25 µg/mL (≈ 58.5 µM). For the same compound, the “inhibition zone (IZ)” value (Klebsiella pneumoniae) was under 10 mm, the MIC (Klebsiella pneumoniae) was 25 µg/mL (≈ 58.5 µM) and the “inhibition zone (IZ)” value (Escherichia coli) was under 10 mm. For the same compound, the MIC (Escherichia coli) was 25 µg/mL (≈ 58.5 µM).
COc1ccc(-c2nn3c(COc4ccc(SC)cc4)nnc3s2)cc1 was tested, and the “inhibition zone (IZ)” value (Pseudomonas aeruginosa) was 16 mm, the MIC (Pseudomonas aeruginosa) was 6.25 µg/mL (≈ 16.3 µM) and the “inhibition zone (IZ)” value (Staphylococcus aureus) was 16 mm. The MIC (Staphylococcus aureus) was 6.25 µg/mL (≈ 16.3 µM), the “inhibition zone (IZ)” value (Trichophyton benhamiae) was 16 mm and the MIC (Trichophyton benhamiae) was 6.25 µg/mL (≈ 16.3 µM). The “inhibition zone (IZ)” value (Aspergillus fumigatus) was 16 mm, the MIC (Aspergillus fumigatus) was 6.25 µg/mL (≈ 16.3 µM) and the “inhibition zone (IZ)” value (Talaromyces marneffei) was 16 mm. The MIC (Talaromyces marneffei) was 6.25 µg/mL (≈ 16.3 µM), the “inhibition zone (IZ)” value (Aspergillus flavus) was 16 mm and the MIC (Aspergillus flavus) was 6.25 µg/mL (≈ 16.3 µM). The “inhibition zone (IZ)” value (Klebsiella pneumoniae) was 16 mm, the MIC (Klebsiella pneumoniae) was 6.25 µg/mL (≈ 16.3 µM) and the “inhibition zone (IZ)” value (Escherichia coli) was 16 mm. For the same compound, the MIC (Escherichia coli) was 6.25 µg/mL (≈ 16.3 µM).
CSc1ccc(OCc2nnc3n2N=C(c2ccc(Cl)cc2)CS3)cc1 was tested, and the “inhibition zone (IZ)” value (Pseudomonas aeruginosa) was 16 mm, the MIC (Pseudomonas aeruginosa) was 6.25 µg/mL (≈ 15.5 µM) and the “inhibition zone (IZ)” value (Staphylococcus aureus) was 16 mm. The MIC (Staphylococcus aureus) was 6.25 µg/mL (≈ 15.5 µM), the “inhibition zone (IZ)” value (Trichophyton benhamiae) was 16 mm and the MIC (Trichophyton benhamiae) was 6.25 µg/mL (≈ 15.5 µM). For the same compound, the “inhibition zone (IZ)” value (Aspergillus fumigatus) was 16 mm, the MIC (Aspergillus fumigatus) was 6.25 µg/mL (≈ 15.5 µM) and the “inhibition zone (IZ)” value (Talaromyces marneffei) was 16 mm. For the same compound, the MIC (Talaromyces marneffei) was 6.25 µg/mL (≈ 15.5 µM), the “inhibition zone (IZ)” value (Aspergillus flavus) was 16 mm and the MIC (Aspergillus flavus) was 6.25 µg/mL (≈ 15.5 µM). The “inhibition zone (IZ)” value (Klebsiella pneumoniae) was 16 mm, the MIC (Klebsiella pneumoniae) was 6.25 µg/mL (≈ 15.5 µM) and the “inhibition zone (IZ)” value (Escherichia coli) was 16 mm. It also gave an MIC (Escherichia coli) of 6.25 µg/mL (≈ 15.5 µM).
In the case of CCSc1ccc(OCc2nnc3sc(-c4cccc(Cl)c4Cl)nn23)cc1, the “inhibition zone (IZ)” value (Pseudomonas aeruginosa) is reported as under 10 mm, the MIC (Pseudomonas aeruginosa) is reported as 25 µg/mL (≈ 57.2 µM) and the “inhibition zone (IZ)” value (Staphylococcus aureus) is reported as under 10 mm. For the same compound, the MIC (Staphylococcus aureus) was 25 µg/mL (≈ 57.2 µM), the “inhibition zone (IZ)” value (Trichophyton benhamiae) was under 10 mm and the MIC (Trichophyton benhamiae) was 25 µg/mL (≈ 57.2 µM). For the same compound, the “inhibition zone (IZ)” value (Aspergillus fumigatus) was under 10 mm, the MIC (Aspergillus fumigatus) was 25 µg/mL (≈ 57.2 µM) and the “inhibition zone (IZ)” value (Talaromyces marneffei) was under 10 mm. The MIC (Talaromyces marneffei) was 25 µg/mL (≈ 57.2 µM), the “inhibition zone (IZ)” value (Aspergillus flavus) was under 10 mm and the MIC (Aspergillus flavus) was 25 µg/mL (≈ 57.2 µM). The “inhibition zone (IZ)” value (Klebsiella pneumoniae) was under 10 mm, the MIC (Klebsiella pneumoniae) was 25 µg/mL (≈ 57.2 µM) and the “inhibition zone (IZ)” value (Escherichia coli) was under 10 mm. It also gave an MIC (Escherichia coli) of 25 µg/mL (≈ 57.2 µM).
